Screening data (PubChem BioAssay)
A selection: hits, their analogues and other compounds. The true share with any hit is near 4%.
E-selectin induc – E-selectin induction on HUVECs; activation, % at 7.58 µM; 260,000 tested, 0.37% active; AID 686992; HUVEC E-selectin immunofluorescence imaging; normalized: neutral wells 0, TNF-alpha wells 100; P16581;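 active means mean E-selectin-positive cell signal at least 10% of the positive control, reached in at least 60% of replicates, without over 20% cell loss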
Target sequence (P16581 whole entry, looked up): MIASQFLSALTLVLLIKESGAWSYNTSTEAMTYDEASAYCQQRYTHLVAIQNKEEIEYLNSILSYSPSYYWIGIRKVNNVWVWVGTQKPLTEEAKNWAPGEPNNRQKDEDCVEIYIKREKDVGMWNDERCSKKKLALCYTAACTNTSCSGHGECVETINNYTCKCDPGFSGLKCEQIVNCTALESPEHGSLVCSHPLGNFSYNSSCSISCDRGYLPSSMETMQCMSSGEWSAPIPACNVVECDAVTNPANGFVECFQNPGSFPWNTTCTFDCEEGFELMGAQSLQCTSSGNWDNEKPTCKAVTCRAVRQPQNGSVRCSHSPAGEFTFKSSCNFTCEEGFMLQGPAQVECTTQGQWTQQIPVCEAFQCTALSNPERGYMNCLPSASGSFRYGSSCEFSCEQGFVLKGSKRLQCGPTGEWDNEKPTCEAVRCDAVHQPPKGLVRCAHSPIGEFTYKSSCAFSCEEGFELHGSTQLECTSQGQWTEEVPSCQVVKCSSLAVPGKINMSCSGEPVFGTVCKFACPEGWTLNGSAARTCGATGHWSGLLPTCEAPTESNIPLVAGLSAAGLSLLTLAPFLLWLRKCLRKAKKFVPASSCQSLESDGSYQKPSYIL
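Test system: HUVEC; input: 3,000 HUVEC/well; measured by: immunofluorescence imaging; read-out: % PE-positive cells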
SIRT5 block – sirtuin-5 (human) deacylase inhibition; inhibition, % at 15 µM; 330,000 tested, 1.1% active; Purified SirT5, succinyl-peptide AMC, trypsin-coupled fluorescence; in the data active means inhibition above about 15%
FN deposit inh – fibronectin deposition inhibition | 350,000 tested, 0.086% active | AH1F fibroblasts, Alexa488-fibronectin deposition fluorescence, overnight | AID 743247 | inhibition, % at 12.6 µM;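 active means mean inhibition across replicates of 30% or more, regardless of how many single replicates reach that level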;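 further: positive control wells lacked labelled fibronectin entirely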
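Assay system: AH1F fibroblasts assembling fluorescent fibronectin matrix; Amount: 10000 AH1F cells per well; Buffer or medium: DMEM, 2% serum; Probe or stimulus: Alexa488-fibronectin, 24 nM final in well; Doses: single compound dose, delivered by pin transfer; Incubation: 1 h adhesion, overnight exposure; Measured by: fluorescence 485/525 nm; Read-out: fibronectin deposition inhibition.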
Ecoli rRNA inh – inhibitors of bacterial rRNA selective over humanized ribosomes. E. coli WT GFP vs humanized-ribosome RFP mutants, fluorescence, 24 h; active compounds read low; DMSO median 0, no signal -100. GFP signal change (wild-type ribosome), % (concentration not given with the values). 350,000 tested, 1.6% active. AID 720706;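 active means significant combined selectivity score with lowered wild-type GFP, culture density cut under 30%, mutant RFP and density less affected; inactive means any of these conditions unmet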
Statin myotox sup – protects C2C12 myotubes from simvastatin toxicity; 330,000 tested, 0.78% active; AID 602340; ATP luminescence, 48 h; scaled: DMSO 0, geranylgeraniol control 100; rescue of ATP level, % at 7.49 µM;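 active means mean ATP rescue above about 67%, or every replicate alone reaching that limit, limit read from the data, passing the limit was not always enough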;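 further: myotubes were challenged with 10 µM simvastatin during compound exposure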
FGF22 binding – binders of recombinant human FGF22 by thermal shift; SYPRO orange fluorescence; percent of sucrose octasulfate shift, DMSO zero; activity (Tm shift, normalised), % at 9.99 µM; Q9HCT0; 340,000 tested, 1.5% active; AID 651658;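 active means mean Tm shift, scaled 0 neutral to 100 positive control, at about 1.3% or above, every replicate too, limit read from the data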
* = called active by the depositor; ? = inconclusive; nt = not tested or not shown.

SMILES	E-selectin induc	SIRT5 block	FN deposit inh	Ecoli rRNA inh	Statin myotox sup	FGF22 binding
CCCC(=O)Nc1ccc2c(c1)OC[C@@H](C)N(C(=O)c1ccccc1F)C[C@H](C)[C@@H](OC)CN(C)C2=O	0	nt	-3	1	-2	nt
C[C@@H]1CN([C@@H](C)CO)C(=O)Cc2cc(NC(=O)Cn3cnnn3)ccc2O[C@H]1CN(C)Cc1ccc(Oc2ccccc2)cc1	283*	4	2	-40	?	0
O=C(CSc1cccc2cccnc12)N/N=C/c1cccc(O)c1	7	-8	6	nt	nt	43
O=C(c1ccc(C(F)(F)F)cc1)C1CCCN(C(=O)CN2CCCC2=O)C1 (configuration not stated)	nt	-2	nt	10	-6	43*
C=CCN(C(=O)c1csnn1)C(C(=O)NC1CCCC1)c1ccc(Cl)cc1 (configuration not stated)	nt	-3	0	1	18	0
C[C@@H]1CN([C@@H](C)CO)C(=O)c2cc(C#CCC3CCCC3)cnc2O[C@H]1CN(C)S(=O)(=O)c1cccs1	7	-2	nt	6	-5	0
O=S(=O)(c1cccc2cccnc12)N1CCN(c2ccccc2)CC1	nt	0	nt	-16	10	1
O=C(Nc1ccccc1F)Nc1cc(S(=O)(=O)N2CCOCC2)ccc1N1CCCC1	2	nt	6	-19*	nt	0
COc1ccc(Nc2nc3ccc(C)cn3c(=O)c2/C=N/O)cc1	1	-8	7	6	109*	0
COCc1n[nH]c(=S)n1-c1ccccc1	nt	nt	11	nt	8	nt
O=C(CSc1nccc(=O)[nH]1)N1c2ccccc2CCc2ccccc21	nt	11	nt	-34*	12	0
Cc1csc(NC(=O)CSc2nc3[nH]c(=O)cc(O)c3s2)n1	-1	-1	nt	0	175*	0
CC(C)(C)c1cnnn1-c1ccc(/C=N/Nc2ccc([N+](=O)[O-])cc2)cc1	nt	2	1	nt	nt	43*
CCN1[C@H](C(=O)Nc2ccccc2)[C@@H](CO)[C@@H]2Cn3c(ccc(-c4ccccc4)c3=O)[C@@H]21	0	-3	nt	-3	20	0
CNC[C@@H]1Oc2ncc(C3=CCCC3)cc2C(=O)N([C@H](C)CO)C[C@@H]1C	0	nt	nt	17	-2	nt
COc1ccc(Nc2oc(COc3ccccc3OC)nc2C#N)cc1	-1	28*	-1	-18	nt	0
Cc1ccc(C2CC(=O)C=C(NCc3ccccc3)C2)cc1 (configuration not stated)	0	-4	-2	-32*	nt	0
COCCNC(=O)C[C@@H]1C[C@H]2c3cc(NS(=O)(=O)c4ccc(F)cc4)ccc3O[C@H]2[C@@H](CO)O1	0	nt	-2	-1	-2	0
COC(=O)Nc1ccc(S(=O)(=O)NNC(=O)c2c(O)c3ccccc3[nH]c2=O)cc1	0	-2	1	7	-2	0
Cc1cccc(-c2cc(NCCc3cccnc3)n3nccc3n2)c1	0	nt	9	-18	8	43*
O=C1N2CCCc3cccc(c32)C12Nc1ccccc1S2 (configuration not stated)	nt	nt	nt	nt	152*	nt
CC1(NCc2ccc(Cl)cc2)COP(=O)(NCc2ccccc2)OC1 (configuration not stated)	0	16*	3	-4	3	0
COc1ccc(S(=O)(=O)Nc2ccc3c(c2)CC(=O)N([C@@H](C)CO)C[C@@H](C)[C@H](CN(C)Cc2ccc(Cl)c(Cl)c2)O3)cc1	0	0	nt	3	?	0
C[C@H](CO)N1C[C@H](C)[C@@H](CN(C)C)Oc2ccc(NC(=O)Nc3ccc4c(c3)OCO4)cc2CC1=O	3	1	nt	4	-39	0
CC(=O)Nc1sc(N/N=C/c2ccc(C)cc2)nc1-c1ccc(C)cc1	nt	1	1	-1	nt	0
SMILES	E-selectin induc	SIRT5 block	FN deposit inh	Ecoli rRNA inh	Statin myotox sup	FGF22 binding
C[C@H]1CN([C@@H](C)CO)C(=O)Cc2cc(NC(=O)C3CCCCC3)ccc2O[C@H]1CN(C)C(=O)NC1CCCCC1	307*	0	nt	0	-31	0
CCCc1nc(SCC(=O)Nc2nc3c(s2)CCCC3)c2ccccc2n1	nt	16*	nt	-18	27	0
Cc1ccc(OCCCC(=O)NCc2ccco2)cc1	nt	nt	-4	nt	18	nt
C/C(=N\Nc1nc2ccccc2[nH]1)c1ccc2c(c1)OCO2	nt	2	nt	-64	-27	0
C[C@@H]1CN([C@@H](C)CO)C(=O)c2cc(NC(=O)C3CCCCC3)ccc2O[C@@H]1CN(C)C(=O)Nc1ccccc1	1	-1	nt	-2	19	0
[N-]=[N+]=Nc1ccccc1C[C@@]1(C(=O)N2CCOCC2)N=C(c2ccc(OCCCO)cc2)O[C@@H]1c1ccccc1	nt	5	nt	nt	nt	0
Cc1csc2ncc(C(=O)N3c4ccccc4CC3C)c(=O)n12 (configuration not stated)	0	16*	-4	-5	-3	0
COc1cccc(S(=O)(=O)N2CCCCN3[C@H](CO)[C@@H](c4ccc(C#CC5CC5)cc4)[C@H]3C2)c1	0	11	nt	-52	7	0
NCC[C@H]1CC[C@H](NC(=O)C2CCCC2)[C@@H](CO)O1	0	1	nt	-1	2	0
O=C(O)CN1C(=O)/C(=C\c2ccccc2OCc2ccc(F)cc2)SC1=S	0	5	3	-39*	-34	nt
COc1cc(/C=C2\C(=N)N3N=C(S(C)(=O)=O)SC3=NC2=O)ccc1OCCOc1ccccc1C	0	33*	3	-25	4	0
Cc1ccsc1/C=N/NC(=O)c1cccc(S(=O)(=O)Nc2ccccc2Cl)c1	nt	-1	-1	nt	nt	0
C[C@@H]1CCCCO[C@@H](CN(C)C(=O)C2CCCCC2)[C@H](C)CN([C@@H](C)CO)C(=O)c2cc(NC(=O)c3ccncc3)ccc2O1	0	17*	nt	-4	95*	0
CN(CC(=O)Nc1ccc(Cl)cc1)CC(=O)Nc1ccc(C(N)=O)cc1	nt	-2	3	1	nt	1
CCOc1ccc(C(F)(F)F)cc1NC(C)=O	nt	nt	nt	nt	96*	nt
COc1cc(OC)cc(-c2nc3nc(C)c(CCC(=O)O)c(C)n3n2)c1	nt	nt	nt	nt	117*	nt
Cc1cccc(NC(=S)NC(=O)/C=C/c2ccco2)c1	1	0	11	-8	-92	1.4*
CCOc1ccc(-c2cc(NC(=O)c3c(F)cccc3F)c(C(=O)O)s2)cc1	0	2	-1	-56	3	0
